High-throughput results as filed in PubChem.
SF-1 act – activators of human SF-1, primary screen, cell-based, CHO-K1, Gal4-SF-1 LBD, luciferase luminescence | CHO-K1 Gal4-SF-1 LBD luciferase reporter; % increase over DMSO SF-1-specific signal | 65,000 tested, 1.9% active | AID 522, 2006 | activation, % at 10 µM | Steroidogenic factor 1 (Homo sapiens), Q13285;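 active = activation above the mean activation of all tested compounds plus 3 SD, cut at about 50% in these data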
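Material: Transient Gal4-SF-1 LBD reporter, CHO-K1 | Input: 4,000 cells/well | Dosing: One dose, 10 µM compound, 1% DMSO | Incubation: 20 h compound treatment, 37 °C | Detection: SteadyLite luciferase luminescence | Evaluation: Percent activation relative to DMSO median and mock-transfected background | Benchmarks: DMSO-treated SF-1-transfected cells as negative, DMSO-treated mock-transfected cells lacking SF-1 as background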
ERa SRC1 inh – ERα–SRC-1 coactivator interaction inhibitors, primary screen, biochemical, TR-FRET, ERα LBD, estradiol-bound; TR-FRET ER-alpha LBD / SRC-1 peptide; Estrogen receptor (Homo sapiens), P03372; inhibition, % at 25.6 µM; 86,000 tested, 1.7% active; in the data active = inhibition above about 50%;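 note: 0% = receptor plus peptide control and 100% = peptide only without receptor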
ERa SRC1 pot – enhancers of ERα–SRC-1 coactivator binding, primary screen, biochemical, TR-FRET, ERα LBD, low estradiol | Estrogen receptor (Homo sapiens), P03372 | TR-FRET ERalpha-LBD/SRC-Cy5 coactivator binding, 2 h; 100 = basal binding, no effect | coactivator binding (% of control), % at 25.6 µM | 86,000 tested, 1.3% active; in the data active = activity above about 200%;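 note: binding measured in presence of low estradiol as agonist stimulus; 0% = peptide alone without receptor and 100% = receptor with peptide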
BAP1 inh – inhibitors of BAP1 deubiquitinase, primary screen, biochemical, Ub-AMC fluorescence, kinetic; calls only at 20 µM; 72,000 tested, 0.48% active; recombinant BAP1, Ub-AMC hydrolysis fluorescence kinetic; active compounds read low;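 active = activity remaining at or below 50% of control, provided the compound also passes the data quality filters; inactive = the rest, including low values that fail the filters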;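 note: 100% = DMSO wells rate and 0% = substrate alone blank rate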
RORA act – activators of orphan receptor RORA, primary screen, cell-based, luminescence; Nuclear receptor ROR-alpha (Homo sapiens), P35398; CHO-K1 Gal4-RORA LBD luciferase reporter; percent increase over mock-subtracted basal signal; activation, % at 10 µM; 65,000 tested, 1.5% active;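 active = activation above the mean of all tested compounds plus 3 SD, cut at about 49% in these data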;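 note: 0% = DMSO-treated RORA cells and 100% = added signal equal to DMSO minus mock-transfected cells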
ERb SRC1 inh – inhibitors of ERβ-SRC1 coactivator interaction, primary screen, biochemical, TR-FRET, ERβ LBD, SRC-1 peptide | Estrogen receptor beta (Homo sapiens), Q92731 | inhibition, % at 25.6 µM | AID 633, 2007 | 86,000 tested, 1.3% active | TR-FRET ER-beta LBD / SRC1-Cy5 peptide binding; receptor agonist-loaded with 1 µM estradiol;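 active = compounds whose percent inhibition of the receptor-coactivator binding signal exceeds about 50% in the single-dose screen, limit read from the data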;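 note: 0% = receptor plus peptide wells without compound and 100% = peptide-only wells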
Target sequence (Q92731 whole entry, looked up, the tested form may be a part): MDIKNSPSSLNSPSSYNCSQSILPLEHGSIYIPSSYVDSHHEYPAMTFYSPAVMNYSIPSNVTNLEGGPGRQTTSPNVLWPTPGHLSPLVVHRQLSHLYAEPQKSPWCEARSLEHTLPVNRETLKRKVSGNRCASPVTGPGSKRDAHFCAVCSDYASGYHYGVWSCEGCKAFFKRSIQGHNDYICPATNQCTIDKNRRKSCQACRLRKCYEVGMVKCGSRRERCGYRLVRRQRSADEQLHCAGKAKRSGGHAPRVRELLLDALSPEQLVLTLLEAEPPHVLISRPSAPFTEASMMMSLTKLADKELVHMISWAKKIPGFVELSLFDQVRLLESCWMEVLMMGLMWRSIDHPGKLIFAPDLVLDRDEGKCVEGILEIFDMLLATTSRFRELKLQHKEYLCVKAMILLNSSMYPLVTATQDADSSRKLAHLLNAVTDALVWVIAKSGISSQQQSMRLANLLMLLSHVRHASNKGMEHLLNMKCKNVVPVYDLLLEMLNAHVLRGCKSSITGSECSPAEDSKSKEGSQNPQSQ
* = called active by the depositor; [ ] = remark or other dose. Hits are enriched below; roughly 5.1% of the tested compounds scored in any of these assays.

What do the screens show for `O=C(NCc1ccccc1)c1noc2c1CCCC2`?
SF-1 act: 11.9; ERa SRC1 inh: -1.1; ERa SRC1 pot: 117.9; BAP1 inh: inactive; RORA act: 37.4; ERb SRC1 inh: -5.0

How did COc1ccc(OC)c(C2CC(=O)N3CN(c4ccccc4)CSC3=C2C#N)c1 (configuration not stated) do in these assays?
SF-1 act: 7.9; ERa SRC1 inh: -12.1; ERa SRC1 pot: 68.0; BAP1 inh: inactive; RORA act: -1.0; ERb SRC1 inh: -4.2

What do the screens show for `Cc1nnc(SC(C)C(=O)Nc2ccc3c(c2)OCCO3)s1` (configuration not stated)?
SF-1 act: 7.5; ERa SRC1 inh: -6.2; ERa SRC1 pot: 84.3; BAP1 inh: inactive; RORA act: 21.1; ERb SRC1 inh: 1.8

Results for CCOCC(=O)Nc1nc2ccc(OC)cc2s1 ?
SF-1 act: 51.4*; ERa SRC1 inh: -13.1; ERa SRC1 pot: 117.0; BAP1 inh: inactive; RORA act: 33.0; ERb SRC1 inh: -8.0

Results for CCOC(=O)Cc1cc(=O)n2[nH]c(-c3ccc(Cl)cc3)cc2n1 ?
ERa SRC1 inh: 14.2; ERa SRC1 pot: 89.2; ERb SRC1 inh: 7.0

Results for Cc1cc(C(=O)COC(=O)CN(C)S(=O)(=O)c2ccc(Cl)cc2)c(C)n1Cc1cccs1 ?
SF-1 act: 1.3; ERa SRC1 inh: 5.3; ERa SRC1 pot: 123.7; BAP1 inh: inactive; RORA act: 11.3; ERb SRC1 inh: 0.9

Results for CCOC(=O)C(NC(C)=O)C(O)c1cccc(N)c1 (configuration not stated) ?
BAP1 inh: inactive

Results for Cn1nc(-c2ccc(C(=O)Nc3cccc(Cl)c3)cc2)c2ccccc2c1=O ?
ERa SRC1 inh: 15.1; ERa SRC1 pot: 260.5*; ERb SRC1 inh: 8.8

Results for O=c1c2c(-c3ccco3)csc2nc(SCc2cn3cccnc3n2)n1-c1ccccc1 ?
SF-1 act: -5.5; ERa SRC1 inh: 67.2*[fluorescence artefact?]; ERa SRC1 pot: 81.2; RORA act: -29.0; ERb SRC1 inh: 28.4

How did Cc1c(C(=O)Nc2ccncc2)sc2nc(-c3ccc(F)cc3)cn12 do in these assays?
SF-1 act: -22.2; ERa SRC1 inh: -6.0; ERa SRC1 pot: 366.7*[fluorescence artefact?]; BAP1 inh: inactive; RORA act: 7.1; ERb SRC1 inh: 6.8

What do the screens show for `Cc1nc(-c2ccc3c(c2)OCO3)cs1`?
SF-1 act: 1.3; ERa SRC1 inh: 5.6; ERa SRC1 pot: 104.7; RORA act: 0.5; ERb SRC1 inh: 6.6

Results for COC(=O)c1c(NC(=O)CSc2nccn2C)sc2c1CCC(C(C)(C)C)C2 (configuration not stated) ?
BAP1 inh: inactive

Results for Cc1ccc(OCC(=O)Nc2ccccc2N2CCOCC2)c(C)c1 ?
ERa SRC1 inh: -4.8; ERa SRC1 pot: 104.7; ERb SRC1 inh: -3.4

Results for O=C(C1CC(c2ccc(F)cc2)=NO1)N1CCN(c2ccccc2)CC1 (configuration not stated) ?
SF-1 act: -7.0; ERa SRC1 inh: -6.0; ERa SRC1 pot: 122.4; BAP1 inh: inactive; RORA act: 7.1; ERb SRC1 inh: -4.3

How did c1ccc(-c2nn3c(-c4ccncc4)nnc3s2)nc1 do in these assays?
SF-1 act: -4.1; ERa SRC1 inh: 57.6*[fluorescence artefact?]; ERa SRC1 pot: 39.9; BAP1 inh: inactive; RORA act: -19.5; ERb SRC1 inh: 25.5

How did Clc1ccc(-c2nn3c(-c4ccncc4)nnc3s2)c(Cl)c1 do in these assays?
SF-1 act: 12.6; ERa SRC1 inh: 10.6; ERa SRC1 pot: 330.3*; BAP1 inh: inactive; RORA act: -6.5; ERb SRC1 inh: 28.6

How did COc1cc(C(=O)Nc2nnc(-c3sccc3C)s2)cc(OC)c1OC do in these assays?
SF-1 act: -6.5; ERa SRC1 inh: 31.5; ERa SRC1 pot: 475.5*; BAP1 inh: inactive; RORA act: 29.0; ERb SRC1 inh: 31.0

What do the screens show for `COC(=O)c1ccc(/C(O)=C(\C#N)c2nc3ccccc3s2)cc1`?
SF-1 act: 84.3*; ERa SRC1 inh: 7.1; ERa SRC1 pot: 84.2; BAP1 inh: inactive; RORA act: 18.9; ERb SRC1 inh: 18.6

What do the screens show for `CCCOC(=O)C1=C(C)NC2=C(C(=O)CCC2)C1c1cccc2ccccc12` (configuration not stated)?
BAP1 inh: inactive

What do the screens show for `Cc1cc(OCC(=O)NCCN2CCOCC2)cc(C)c1Br`?
SF-1 act: 2.8; ERa SRC1 inh: -4.1; ERa SRC1 pot: 96.9; BAP1 inh: inactive; RORA act: -1.8; ERb SRC1 inh: -12.2

Results for Cc1cc(Nc2ccc(Cl)cc2)c2ccc3ccccc3c2n1 ?
BAP1 inh: inactive

How did O=C(CSc1ncn(-c2ccccc2)n1)Nc1ccc(Br)cn1 do in these assays?
SF-1 act: -3.6; ERa SRC1 inh: -10.3; ERa SRC1 pot: 71.3; BAP1 inh: inactive; RORA act: -14.6; ERb SRC1 inh: -4.2

Results for Cc1c(C(=O)NCC2CCCO2)oc2ccc3c(c12)C(=O)CC(C)(C)O3 (configuration not stated) ?
SF-1 act: 61.5*; RORA act: 11.2

How did O=C(Cc1ccc2cccnc2c1)c1ccc(O)cc1O do in these assays?
SF-1 act: 39.4; ERa SRC1 inh: 5.2; ERa SRC1 pot: 108.9; BAP1 inh: inactive; RORA act: 59.6*; ERb SRC1 inh: 0.3

Results for CCOC(=O)c1nn2c(C(F)(F)F)cc(-c3ccc(Br)cc3)nc2c1Cl ?
BAP1 inh: inactive

How did O=C(Nc1nc(-c2ccc3c(c2)OCO3)cs1)C1CC1 do in these assays?
SF-1 act: 51.1*; ERa SRC1 inh: -4.3; ERa SRC1 pot: 114.4; BAP1 inh: inactive; RORA act: 72.3*; ERb SRC1 inh: -5.5

Results for Nc1ccccc1SCc1cn2ccccc2n1 ?
SF-1 act: 29.6; BAP1 inh: inactive; RORA act: 49.3*

How did Cc1cccc(-n2ncc3c(N(CCO)CCO)ncnc32)c1 do in these assays?
SF-1 act: 18.9; ERa SRC1 inh: -25.4; ERa SRC1 pot: 129.6; BAP1 inh: inactive; RORA act: 67.6*; ERb SRC1 inh: -6.6

Results for CCOc1ccc(OCc2ccc(C(=O)Nc3cccnc3)o2)cc1 ?
ERa SRC1 inh: 5.3; ERa SRC1 pot: 80.2; ERb SRC1 inh: 11.8

How did C=CCNc1nc2c(c(=O)[nH]c(=O)n2C)n1C do in these assays?
BAP1 inh: inactive

Results for C/C(N)=C(/C#N)C(=O)CSc1nnnn1-c1ccccc1 ?
ERa SRC1 inh: 84.7*[fluorescence artefact?]; ERa SRC1 pot: 6.9; ERb SRC1 inh: 89.7*[fluorescence artefact?]
